# Laboratory results: ChEMBL document CHEMBL5303300, “EUbOPEN Chemogenomics Library - Multiplex” (2023)
# Where “and” joins values, the source holds several entries; their conditions need not be identical. Identical values can stand only once.
# What was measured:
# U2OS = test: Multiplex assay against U2OS; assay type: toxicity, cell-based; conditions: human, number of replicates 2
# Procedure, shortened: (§1)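 Live cells were stained at seeding with Hoechst33342, BioTracker Green Microtubule Cytoskeleton Dye, MitoTracker Red and Annexin V Alexa Fluor 680, then imaged on a CQ1 microscope at 37°C and 5% CO2 after compound addition. CellPathfinder machine-learning gating split cells into Hoechst high-intensity objects or normal cells. Normal cells were split into healthy, pyknosed or fragmented nuclei, and pyknosed cells into mitotic or apoptotic. Tubulin, mitochondrial-mass and membrane-permeability phenotypes are per cents of healthy-nucleus cells.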
# HEK-293T = test: Multiplex assay against HEK293T; assay type: toxicity, cell-based; conditions: human, number of replicates 2; procedure, shortened: as §1
# [1] = 12 h, 1 µM, compound concentration 1 uM
# [2] = 12 h, 10 µM, compound concentration 10 uM
# [3] = 24 h, 1 µM, compound concentration 1 uM
# [4] = 24 h, 10 µM, compound concentration 10 uM
# [5] = 48 h, 1 µM, compound concentration 1 uM
# [6] = 48 h, 10 µM, compound concentration 10 uM
smiles,measurement,setting,value
Cc1onc(-c2ccccc2Cl)c1C(=O)N(C)c1ccc(Cl)cc1,Population Apoptotic (%),U2OS; [1],60% and 64%
same,Population Healthy Nuclei (%),U2OS; [1],57% and 80%
same,Population Hoechst High Intensity Objects (%),U2OS; [1],0%
same,Population Mitochondria Different-Phenotype (%),U2OS; [1],20% and 0%
same,Population Mitotic Cells (%),U2OS; [1],40% and 35%
same,Population Normal (%),U2OS; [1],100%
same,Population Pyknosed Nuclei (%),U2OS; [1],14% and 17%
same,Population Tubulin-Different-Phenotype (%),U2OS; [1],65% and 85%
same,Population Apoptotic (%),U2OS; [2],33% and 73%
same,Population Healthy Nuclei (%),U2OS; [2],52% and 83%
same,Population Hoechst High Intensity Objects (%),U2OS; [2],0%
same,Population Membrane Permeable-Phenotype (%),U2OS; [2],0% and 4%
same,Population Mitochondria Different-Phenotype (%),U2OS; [2],0%
same,Population Mitotic Cells (%),U2OS; [2],66% and 26%
same,Population Normal (%),U2OS; [2],100%
same,Population Pyknosed Nuclei (%),U2OS; [2],13% and 12%
same,Population Tubulin-Different-Phenotype (%),U2OS; [2],88% and 70%
same,Population Apoptotic (%),U2OS; [3],50% and 45%
same,Population Healthy Nuclei (%),U2OS; [3],72% and 85%
same,Population Hoechst High Intensity Objects (%),U2OS; [3],0%
same,Population Mitochondria Different-Phenotype (%),U2OS; [3],13% and 0%
same,Population Mitotic Cells (%),U2OS; [3],50% and 54%
same,Population Normal (%),U2OS; [3],100% and 99%
same,Population Pyknosed Nuclei (%),U2OS; [3],10% and 12%
same,Population Tubulin-Different-Phenotype (%),U2OS; [3],68% and 86%
same,Population Apoptotic (%),U2OS; [4],22% and 41%
same,Population Healthy Nuclei (%),U2OS; [4],67% and 85%
same,Population Hoechst High Intensity Objects (%),U2OS; [4],0%
same,Population Membrane Permeable-Phenotype (%),U2OS; [4],3%
same,Population Mitochondria Different-Phenotype (%),U2OS; [4],1%
same,Population Mitotic Cells (%),U2OS; [4],77% and 58%
same,Population Normal (%),U2OS; [4],100%
same,Population Pyknosed Nuclei (%),U2OS; [4],9% and 10%
same,Population Tubulin-Different-Phenotype (%),U2OS; [4],77% and 73%
same,Population Apoptotic (%),U2OS; [5],60% and 56%
same,Population Healthy Nuclei (%),U2OS; [5],75% and 91%
same,Population Hoechst High Intensity Objects (%),U2OS; [5],0%
same,Population Membrane Permeable-Phenotype (%),U2OS; [5],8% and 2%
same,Population Mitochondria Different-Phenotype (%),U2OS; [5],3% and 0%
same,Population Mitotic Cells (%),U2OS; [5],40% and 43%
same,Population Normal (%),U2OS; [5],100% and 99%
same,Population Pyknosed Nuclei (%),U2OS; [5],6%
same,Population Tubulin-Different-Phenotype (%),U2OS; [5],74% and 88%
same,Population Apoptotic (%),U2OS; [6],30% and 56%
same,Population Healthy Nuclei (%),U2OS; [6],76% and 89%
same,Population Hoechst High Intensity Objects (%),U2OS; [6],0%
same,Population Membrane Permeable-Phenotype (%),U2OS; [6],0% and 1%
same,Population Mitochondria Different-Phenotype (%),U2OS; [6],0% and 2%
same,Population Mitotic Cells (%),U2OS; [6],70% and 43%
same,Population Normal (%),U2OS; [6],100%
same,Population Pyknosed Nuclei (%),U2OS; [6],7% and 9%
same,Population Tubulin-Different-Phenotype (%),U2OS; [6],88% and 82%
same,Population Apoptotic (%),HEK-293T; [1],39% and 47%
same,Population Fragmented Nuclei (%),HEK-293T; [1],2% and 5%
same,Population Healthy Nuclei (%),HEK-293T; [1],80% and 83%
same,Population Hoechst High Intensity Objects (%),HEK-293T; [1],6%
same,Population Membrane Permeable-Phenotype (%),HEK-293T; [1],2% and 1%
same,Population Mitochondria Different-Phenotype (%),HEK-293T; [1],18% and 15%
same,Population Mitotic Cells (%),HEK-293T; [1],60% and 52%
same,Population Normal (%),HEK-293T; [1],93%
same,Population Pyknosed Nuclei (%),HEK-293T; [1],16% and 11%
same,Population Tubulin-Different-Phenotype (%),HEK-293T; [1],47% and 44%
same,Total Cell Count,HEK-293T; [1],587 and 613
same,Population Apoptotic (%),HEK-293T; [2],50%
same,Population Fragmented Nuclei (%),HEK-293T; [2],3%
same,Population Healthy Nuclei (%),HEK-293T; [2],81% and 84%
same,Population Hoechst High Intensity Objects (%),HEK-293T; [2],5% and 7%
same,Population Membrane Permeable-Phenotype (%),HEK-293T; [2],4% and 1%
same,Population Mitochondria Different-Phenotype (%),HEK-293T; [2],26% and 20%
same,Population Mitotic Cells (%),HEK-293T; [2],50% and 49%
same,Population Normal (%),HEK-293T; [2],94% and 92%
same,Population Pyknosed Nuclei (%),HEK-293T; [2],15% and 11%
same,Population Tubulin-Different-Phenotype (%),HEK-293T; [2],77% and 55%
same,Total Cell Count,HEK-293T; [2],575 and 625
same,Population Apoptotic (%),HEK-293T; [3],44% and 42%
same,Population Fragmented Nuclei (%),HEK-293T; [3],7%
same,Population Healthy Nuclei (%),HEK-293T; [3],83% and 86%
same,Population Hoechst High Intensity Objects (%),HEK-293T; [3],6% and 8%
same,Population Membrane Permeable-Phenotype (%),HEK-293T; [3],2%
same,Population Mitochondria Different-Phenotype (%),HEK-293T; [3],4% and 5%
same,Population Mitotic Cells (%),HEK-293T; [3],55% and 57%
same,Population Normal (%),HEK-293T; [3],93% and 91%
same,Population Pyknosed Nuclei (%),HEK-293T; [3],9% and 6%
same,Population Tubulin-Different-Phenotype (%),HEK-293T; [3],22%
same,Total Cell Count,HEK-293T; [3],896 and 976
same,Population Apoptotic (%),HEK-293T; [4],36% and 23%
same,Population Fragmented Nuclei (%),HEK-293T; [4],5% and 6%
same,Population Healthy Nuclei (%),HEK-293T; [4],84% and 85%
same,Population Hoechst High Intensity Objects (%),HEK-293T; [4],5% and 8%
same,Population Membrane Permeable-Phenotype (%),HEK-293T; [4],4%
same,Population Mitochondria Different-Phenotype (%),HEK-293T; [4],14% and 5%
